Results collected from several papers.
Compare with care: the assays were run in different laboratories.
RPS6KA2: Ribosomal protein S6 kinase alpha-2 (RPS6KA2, Homo sapiens, UniProt Q15349)
RPS6KA2 C-terminal kinase domain: Ribosomal protein S6 kinase alpha-2, C-terminal kinase domain (RPS6KA2, Homo sapiens, UniProt Q15349)
RPS6KA2 N-terminal kinase domain: Ribosomal protein S6 kinase alpha-2, N-terminal kinase domain (RPS6KA2, Homo sapiens, UniProt Q15349)

`COc1cc2ncnc(Nc3ccc(Oc4ccccc4)cc3C)c2cc1OC` gave an inhibition of 3% (RPS6KA2; enzyme activity, inhibitor; 1 µM).
The inhibition of `Cc1ccc(Nc2nccc(N(C)c3ccc4c(C)n(C)nc4c3)n2)cc1S(N)(=O)=O` is reported as 27% (RPS6KA2; enzyme activity, inhibitor; 0.3 µM).
For `Nc1ncnc2occ(-c3ccc(NC(=O)Nc4cc(C(F)(F)F)ccc4F)cc3)c12`, the remaining signal was 2.3% (RPS6KA2 C-terminal kinase domain; cell-free assay, inhibitor; 20 µM).
The inhibition of `CNCc1ccc(-c2cc(-c3nc(-c4ccc(S(=O)(=O)C(C)C)cc4)cnc3N)on2)cc1` is reported as 17% (RPS6KA2; enzyme activity, inhibitor; 0.4 µM).
`C[C@@H]1CN(c2cc(-c3n[nH]c4ccc(OC5(C)CC5)cc34)ncn2)C[C@H](C)O1` gave a remaining binding of 100% (RPS6KA2 C-terminal kinase domain; cell-free assay, competition with immobilised ligand; 0.1 µM).
`COc1ccnn2ncc(-c3ccnc(N(C)C)n3)c12` gave a remaining binding of 74% (RPS6KA2 N-terminal kinase domain; binding, competition with immobilised ligand; 1 µM).
With `FC(F)(F)c1ccc2c(c1)nc(-c1cccnc1)n2C1CC1` the remaining binding was 100% (RPS6KA2 N-terminal kinase domain; cell-free assay, competition with immobilised ligand; 1 µM).
`Cc1ccc(C(=O)Nc2ccc(CN3CCN(C)CC3)c(C(F)(F)F)c2)cc1C#Cc1cnc2cccnn12` has an activity vs control of 98% (RPS6KA2; enzyme activity, inhibitor; 23.5 nM).
`Cc1ccc(C(=O)NCc2ccsc2)cc1C#Cc1cn(C(C)C)c2ncnc(N)c12` has an activity vs control of 85% (RPS6KA2; enzyme activity, inhibitor; 1 µM).
`CNC(=O)Nc1ccc2c(c1)[C@@]1(CC2)OC(=O)N(CC(=O)N(Cc2ccc(F)cc2)[C@@H](C)C(F)(F)F)C1=O` gave a remaining binding of 100% (RPS6KA2 C-terminal kinase domain; cell-free assay, competition with immobilised ligand; 1 µM).
With `Cc1cnc(NC2CCOCC2)nc1-n1cnc(C(=O)NC(CN)c2cc(F)cc(Cl)c2)c1` (stereo not drawn) the remaining activity was 12% (RPS6KA2; enzyme activity, inhibitor, radiometric; 1 µM).
The remaining binding of `CCCCN(CCCC)C(=O)CN1C[C@@H](c2cc(OC)c3c(c2)OCO3)[C@H](C(=O)O)[C@H]1CC(C)(C)CCC` is reported as 90.2% (RPS6KA2 C-terminal kinase domain; cell-free assay, competition with immobilised ligand; 1 µM).
For `COc1cc(Cl)c(C(=O)N[C@@H](CN[C@H]2CC[C@@H](N)CC2)Cc2ccc(C#N)cc2)cc1-c1ccc(CN[C@H](C)c2ccc(C)cc2)o1`, the remaining activity was 106% (RPS6KA2; enzyme activity, inhibitor; 1 µM).
`CC1CCCN1c1nccc(-c2cnn3ncccc23)n1` (stereo not drawn) gave a remaining binding of 100% (RPS6KA2 C-terminal kinase domain; binding, competition with immobilised ligand; 1 µM).
For `O=C(NC[C@@H]1[C@H]2CN(C(=O)OCc3cc(C(F)(F)F)cc(C(F)(F)F)c3)C[C@@H]12)c1ccc2[nH]nnc2c1`, the remaining binding was 84% (RPS6KA2 C-terminal kinase domain; cell-free assay, competition with immobilised ligand; 1 µM).
With `CC(C)(C)c1nc2c(s1)c1nc(N)ncc1c1ccc(NS(=O)(=O)c3c(F)cccc3F)c(F)c12` the remaining activity was 84% (RPS6KA2; enzyme activity, inhibitor, radiometric; 1 µM).
With `N[C@H]1CCN(c2nccc(-c3cnn4ncccc34)n2)C1` the remaining binding was 85% (RPS6KA2 N-terminal kinase domain; binding, competition with immobilised ligand; 1 µM).
`CN(C)C(=O)Cn1cc(-c2nc([C@@](C)(c3ccc(-c4cnc(N)nc4)cc3)C3CC3)no2)cn1` gave a remaining binding of 85% (RPS6KA2 N-terminal kinase domain; cell-free assay, competition with immobilised ligand; 1 µM).
`C[C@@H]1CCN(c2nccc(-c3cnn4ncccc34)n2)C1` gave a remaining binding of 45% (RPS6KA2 C-terminal kinase domain; binding, competition with immobilised ligand; 1 µM).
`CCOc1cc(-c2nncn2C)ccc1Nc1ncc2cc(C)nc(NCC(C)(C)C)c2n1` gave an inhibition of < 15% (RPS6KA2; enzyme activity, inhibitor, FRET; 1 µM).
With `CN(C)c1ncc(F)c(-c2cnn3ncccc23)n1` the remaining binding was 97% (RPS6KA2 C-terminal kinase domain; binding, competition with immobilised ligand; 1 µM).
With `CCCS(=O)(=O)Nc1ccc(F)c(C(=O)c2c[nH]c3ncc(-c4ccc(Cl)cc4)cc23)c1F` the inhibition was < 10% (RPS6KA2; enzyme activity, inhibitor; 1 µM).
For `CN(C)c1nccc(-c2cnn3ncccc23)n1`, the remaining binding was 100% (RPS6KA2 C-terminal kinase domain; binding, competition with immobilised ligand; 1 µM).
With `O=c1nc(-c2ccccn2)sc2ccccc12` the remaining binding was 100% (RPS6KA2 N-terminal kinase domain; binding, competition with immobilised ligand; 1 µM).
